Reference: ChEMBL document CHEMBL3585334, “α- and β-Santalols Directly Interact with Tubulin and Cause Mitotic Arrest and Cytotoxicity in Oral Cancer Cells” (2015)
Activity calls are given as the source filed them. No cut-off for these calls is given here.

How the values were obtained:
[1] = Growth inhibition of human HSC3 cells after 48 hrs by sulforhodamine B assay; type: functional; settings: HSC-3, 48 h; for CC50: read-out: LC50 (the source's name)
How it was run: (§1)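 Cells grown in DMEM with 10% FBS and 50 μg/mL gentamicin. They were exposed for 48 h to at least six concentrations, and the SRB assay was the read-out. GI50 was taken from log concentration–response curves of 3–9 independent experiments, each run in triplicate. Values are ± SEM.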

[2] = Growth inhibition of human CAL27 cells after 48 hrs by sulforhodamine B assay; type: functional; settings: CAL-27, 48 h; how it was run: as §1
Tubulin (Sus scrofa) [3] = target: T1, Tubulin (Sus scrofa) (UniProt P02554+P02550); experiment: Inhibition of porcine brain tubulin polymerization
[4] = Growth inhibition of human SCC4 cells after 48 hrs by sulforhodamine B assay; type: functional; settings: SCC-4, 48 h; for CC50: read-out: LC50 (the source's name); how it was run: as §1
[5] = Growth inhibition of human SCC9 cells after 48 hrs by sulforhodamine B assay; type: functional; settings: SCC-9, 48 h; for CC50: read-out: LC50 (the source's name); how it was run: as §1
SCC-4 [6] = experiment: Induction of cell cycle arrest in human SCC4 cells assessed as cells accumulation at G2/M phase after 18 hrs by propidium iodide-staining based flow cytometry; type: functional
How it was run: (§2)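 SCC-4 cells treated for 18 h with DMSO vehicle, 15 nM paclitaxel, or 1×, 2×, 3× or 4× LC50. Cells were stained with propidium iodide and cell-cycle distribution was read by flow cytometry. Three independent experiments.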

Tubulin (Sus scrofa) [7] = target: T1, Tubulin (Sus scrofa); experiment: Binding affinity to porcine brain tubulin relative to vinblastine
How it was run: (§3)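 Displacement of colchicine or vinblastine from purified tubulin, with the santalol at up to 7000-fold excess over the reference drug.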

SCC-4 [8] = experiment: Induction of mitotic arrest in human SCC4 cells assessed as increase number of cells with a rounded morphology at 55.6 uM after 18 hrs by immunofluorescence microscopy; type: functional, cell-based
SCC-4 [9] = experiment: Induction of cell cycle arrest in human SCC4 cells assessed as cells accumulation at G2/M phase at 4 times of LC50 concentration after 18 hrs by propidium iodide-staining based flow cytometry; type: functional; how it was run: as §2
SCC-4 [10] = experiment: Induction of mitotic arrest in human SCC4 cells assessed as punctuate and numerous spindles at 55.6 uM after 18 hrs by immunofluorescence microscopy; type: functional, cell-based
Tubulin (Sus scrofa) [11] = target: T1, Tubulin (Sus scrofa); experiment: Inhibition of porcine brain tubulin polymerization at 50 uM
[12] = Growth inhibition of human SCC25 cells after 48 hrs by sulforhodamine B assay; type: functional; settings: SCC-25, 48 h; for CC50: read-out: LC50 (the source's name); how it was run: as §1
[13] = Growth inhibition of human HSC2 cells after 48 hrs by sulforhodamine B assay; type: functional; settings: HSC-2, 48 h; for CC50: read-out: LC50 (the source's name); how it was run: as §1
HN5 = experiment: Growth inhibition of human HN5 cells after 48 hrs by sulforhodamine B assay; type: functional; settings: HN5, 48 h; how it was run: as §1
Tubulin (Sus scrofa) [14] = target: T1, Tubulin (Sus scrofa); experiment: Binding affinity to porcine brain tubulin relative to colchicine; how it was run: as §3
SCC-4 [15] = experiment: Induction of cell cycle arrest in human SCC4 cells assessed as cells accumulation at G2/M phase at 3 times of LC50 concentration after 18 hrs by propidium iodide-staining based flow cytometry; type: functional; how it was run: as §2
SCC-4 [16] = experiment: Induction of mitotic arrest in human SCC4 cells assessed as large multipolar spindles at 61.2 uM after 18 hrs by immunofluorescence microscopy; type: functional, cell-based
SCC-4 [17] = experiment: Induction of mitotic arrest in human SCC4 cells assessed as increase number of cells with a rounded morphology at 61.2 uM after 18 hrs by immunofluorescence microscopy; type: functional, cell-based

T1 sequence (P02550 whole entry, looked up): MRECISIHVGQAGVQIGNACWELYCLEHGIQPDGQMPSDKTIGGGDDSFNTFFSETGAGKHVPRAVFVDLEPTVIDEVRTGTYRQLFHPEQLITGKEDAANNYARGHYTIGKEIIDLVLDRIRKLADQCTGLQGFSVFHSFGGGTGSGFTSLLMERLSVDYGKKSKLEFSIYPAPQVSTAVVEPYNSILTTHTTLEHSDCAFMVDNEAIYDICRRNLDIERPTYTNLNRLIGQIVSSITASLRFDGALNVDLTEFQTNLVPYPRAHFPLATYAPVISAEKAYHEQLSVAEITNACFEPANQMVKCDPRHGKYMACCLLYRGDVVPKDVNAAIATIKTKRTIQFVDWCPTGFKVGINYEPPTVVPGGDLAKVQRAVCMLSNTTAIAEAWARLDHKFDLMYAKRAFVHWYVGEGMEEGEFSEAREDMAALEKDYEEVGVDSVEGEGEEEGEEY
T1 sequence (P02554 whole entry, looked up): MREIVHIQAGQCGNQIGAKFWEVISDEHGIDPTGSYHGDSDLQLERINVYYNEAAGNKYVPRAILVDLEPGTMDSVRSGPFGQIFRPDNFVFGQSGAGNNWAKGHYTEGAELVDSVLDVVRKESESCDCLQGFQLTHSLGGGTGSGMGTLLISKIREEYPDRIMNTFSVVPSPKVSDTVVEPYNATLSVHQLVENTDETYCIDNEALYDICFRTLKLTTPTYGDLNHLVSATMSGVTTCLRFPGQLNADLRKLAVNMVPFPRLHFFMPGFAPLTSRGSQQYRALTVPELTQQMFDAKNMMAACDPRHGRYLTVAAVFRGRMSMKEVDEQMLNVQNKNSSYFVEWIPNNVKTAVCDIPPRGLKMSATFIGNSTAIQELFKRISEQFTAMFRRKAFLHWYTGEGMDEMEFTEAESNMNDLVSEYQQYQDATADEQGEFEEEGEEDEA

Molecule `C/C(=C/CC[C@]1(C)C2C[C@@H]3[C@H](C2)C31C)CO` has a GI50 [1] of 3.9 µM, a TGI [1] of 5.4 µM and a CC50 [1] of 7.7 µM. For the same molecule, the GI50 [2] was 5.5 µM, the LC50 [2] was 11 µM and the TGI [2] was 7.6 µM. The inhibition (Tubulin (Sus scrofa) [3]) was “Dose-dependent effect”, the GI50 [4] was 4.5 µM and the TGI [4] was 7.7 µM. It also gave a CC50 [4] of 14 µM, a GI50 [5] of 3.4 µM and a TGI [5] of 5.3 µM. For the same molecule, the CC50 [5] was 9 µM, the Activity (SCC-4 [6]) was “Dose-dependent effect” and the fold change (FC) (Tubulin (Sus scrofa) [7]) was greater than 7000. For the same molecule, the Activity (SCC-4 [8]) was “Active”, the Activity (SCC-4 [9]) was “Active” and the Activity (SCC-4 [10]) was “Active”. For the same molecule, the inhibition (Tubulin (Sus scrofa) [11]) was “Active”, the GI50 [12] was 3.5 µM and the TGI [12] was 6 µM. The CC50 [12] was 11.6 µM, the GI50 [13] was 4.6 µM and the TGI [13] was 9.2 µM. It also gave a CC50 [13] of 10.8 µM, a GI50 (HN5) of 5.3 µM and an LC50 (HN5) of 12.2 µM. For the same molecule, the TGI (HN5) was 8.2 µM and the fold change (FC) (Tubulin (Sus scrofa) [14]) was greater than 7000.
Work on `C=C1[C@@H]2CC[C@@H](C2)[C@@]1(C)CC/C=C(/C)CO` yielded a GI50 [1] of 4.4 µM, a TGI [1] of 6.1 µM and a CC50 [1] of 9.1 µM. For the same molecule, the GI50 [2] was 5.7 µM, the TGI [2] was 8.4 µM and the GI50 [4] was 5.8 µM. For the same molecule, the TGI [4] was 10 µM, the CC50 [4] was 14.3 µM and the GI50 [5] was 4.2 µM. The TGI [5] was 6.8 µM, the CC50 [5] was 14.5 µM and the Activity (SCC-4 [6]) was “Dose-dependent effect”. The fold change (FC) (Tubulin (Sus scrofa) [7]) was greater than 7000, the Activity (SCC-4 [9]) was “Active” and the inhibition (Tubulin (Sus scrofa) [11]) was “Active”. The GI50 [12] was 4.2 µM, the TGI [12] was 6.3 µM and the CC50 [12] was 11.1 µM. It also gave a GI50 [13] of 7.3 µM, a TGI [13] of 9.4 µM and a CC50 [13] of 11.9 µM. The GI50 (HN5) was 6.3 µM, the TGI (HN5) was 9.6 µM and the fold change (FC) (Tubulin (Sus scrofa) [14]) was greater than 7000. For the same molecule, the Activity (SCC-4 [15]) was “Active”, the Activity (SCC-4 [16]) was “Active” and the Activity (SCC-4 [17]) was “Active”.
